From ChEMBL document CHEMBL4808178 (J Med Chem, 2021) come the findings set out here.

The nature of data set [1]: AUC(0 to t) in Sprague-Dawley rat at 25 mg/kg, po measured up to 48 hrs by LC-MS/MS analysis. It counts as ADME, organism-based. Also on record: route oral, dose 25 mg/kg, time <=48. The note with it: in vivo. An outline of the steps: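 Overnight-fasted male SD rats (about 250−270 g), three per group, single oral 25 mg/kg; test compound suspended in 5% CMC-Na, control as sodium salt in phosphate buffer. Blood sampled 0.25–48 h, plasma by centrifugation, stored −40 °C, quantified by LC−MS/MS against plasma standard curve (3–3000 ng/mL) with internal standard; model-fitted PK parameters.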

Data set [2] relates to HCT-116. Description: Induction of apoptosis in human HCT116 cells assessed as early apoptotic cells at 20 uM after 24 hrs by annexin V-FITC/propidium iodide staining based flow cytometry (reference value: 1%). It counts as functional.
The test system of data set [3] is HCT-116. Put plainly: Inhibition of cell stemness in human HCT116 cells assessed as reduction in SOX2 mRNA transcription levels at 20 uM after 24 hrs by RT-qPCR analysis. In kind it is functional, cell-based. An outline of the steps: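 Sorted ALDH⁺ HCT-116 cells treated 24 h; TRIZOL RNA, one-step RT-qPCR (RT 10 min 55 °C; 95 °C 1 min; 39 cycles 95 °C 10 s/60 °C 30 s) with melting-curve check; β-actin reference; fold change by 2^−ΔΔCt; t test, mean ± SD, n = 3.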

The test system of data set [4] is HCT-116. Put plainly: Effect on Wnt/beta-Catenin signaling in human HCT116 cells assessed as reduction in MMP7 mRNA level at 20 uM after 24 hrs by RT-qPCR analysis. It counts as functional, cell-based. An outline of the steps: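 HCT-116 cells treated 24 h; total RNA by TRIZOL, one-step RT-qPCR: 55 °C 10 min, 95 °C 1 min, then 39 cycles of 95 °C 10 s and 60 °C 30 s, with melting-curve and no-template controls. β-Actin as internal standard; relative expression by 2^−ΔΔCt, mean ± SD (n = 3).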

In data set [5] the target is Dual specificity protein kinase CLK2 (Homo sapiens, UniProt P49760). Put plainly: Inhibition of human CLK2 incubated for 2 hrs.
Data set [6] deals with HCT-116. Put plainly: Induction of apoptosis in human HCT116 cells assessed as late apoptotic cells at 10 uM after 24 hrs by annexin V-FITC/propidium iodide staining based flow cytometry (reference value: 5.1%). It counts as functional.
Data set [7] deals with HCT-116. Description: Induction of apoptosis in human HCT116 cells assessed as increase in Bax protein expression at 20 uM incubated for 24 hrs by Western blot analysis. In kind it is functional, cell-based. In outline:
(§1)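 HCT-116 cells at 2 × 10⁵ cells/mL in DMEM/10% FBS, grown 12 h at 37 °C, then treated 24 h (vehicle DMSO). Lysates quantified by BCA, run on 10% SDS-PAGE, PVDF transfer, blocked in 5% milk/TBST, primary antibodies 4 °C overnight, HRP secondary 2 h, chemiluminescent detection; normalized to β-actin, n = 3.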

Data set [8] can be described thus: Toxicity in BALB/c mouse xenografted with human HCT116 cells assessed as effect on spleen tissue at 60 to 90 mg/kg, po administered twice daily for 4 weeks and measured every 3 days by HE staining based assay. The note with it: in vivo, 672 h, dose 60-90 mg/kg. In kind it is organism-based, HCT-116. An outline of the steps: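 Male 5-week BALB/c nude mice (16−18 g), 0.2 mL of 5 × 10⁷ cells/mL HCT-116 injected into right armpit; at ~100 mm³ randomized, 5/group; intragastric 60 or 90 mg/kg twice daily for 4 weeks; tumor volume and body weight every 3 days; after sacrifice heart, liver, spleen, lung, kidney HE-stained.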

Data set [9] has as its system HCT-116. Description: Induction of apoptosis in human HCT116 cells assessed as increase in Cyt c protein expression at 20 uM incubated for 24 hrs by Western blot analysis. In kind it is functional, cell-based. An outline of the steps: as §1
The nature of data set [10]: MRT(0 to infinity) in Sprague-Dawley rat at 25 mg/kg, po measured up to 48 hrs by LC-MS/MS analysis. It counts as ADME, organism-based. The note with it: in vivo. An outline of the steps: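 Overnight-fasted male SD rats (250−270 g, n = 3/group), single oral 25 mg/kg in 5% CMC-Na (reference sodium salt in phosphate buffer); plasma at 0.25–48 h (12 timepoints), stored −40 °C; LC−MS/MS with internal-standard calibration 3–3000 ng/mL; parameters fitted by model.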

The next data set relates to L02. Put plainly: Cytotoxicity against human L02 cells assessed as reduction in cell viability incubated for 72 hrs by MTT assay. It counts as cell-based. The note with it: L02, 72 h. In outline:
(§2)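 About 5 × 10³ cells/well, seeded overnight at 37 °C, 5% CO₂, in DMEM or RPMI-1640 with 10% FBS and antibiotics. DMSO-dissolved compounds diluted in medium, exposure 72 h.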

Data set [11] deals with HCT-116. Description: Inhibition of cell stemness in human HCT116 cells assessed as morphological alterations at 5 uM after 10 days by microscopic analysis. Particulars: time 10.0 day. In kind it is functional, cell-based. An outline of the steps:
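Sorted ALDH⁺ HCT-116 cells, 800/well, in serum-free DMEM with B27 (1:50), EGF 20 ng/mL, β-FGF 10 ng/mL; co-incubated with compound (5 μM) or DMSO vehicle for 10 days; sphere number, diameter and morphology scored from microscopy images; mean ± SD, n = 3.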

Data set [12] addresses T1, Tyrosine-protein kinase ZAP-70 (Homo sapiens) (UniProt P43403).
T1 sequence (whole entry): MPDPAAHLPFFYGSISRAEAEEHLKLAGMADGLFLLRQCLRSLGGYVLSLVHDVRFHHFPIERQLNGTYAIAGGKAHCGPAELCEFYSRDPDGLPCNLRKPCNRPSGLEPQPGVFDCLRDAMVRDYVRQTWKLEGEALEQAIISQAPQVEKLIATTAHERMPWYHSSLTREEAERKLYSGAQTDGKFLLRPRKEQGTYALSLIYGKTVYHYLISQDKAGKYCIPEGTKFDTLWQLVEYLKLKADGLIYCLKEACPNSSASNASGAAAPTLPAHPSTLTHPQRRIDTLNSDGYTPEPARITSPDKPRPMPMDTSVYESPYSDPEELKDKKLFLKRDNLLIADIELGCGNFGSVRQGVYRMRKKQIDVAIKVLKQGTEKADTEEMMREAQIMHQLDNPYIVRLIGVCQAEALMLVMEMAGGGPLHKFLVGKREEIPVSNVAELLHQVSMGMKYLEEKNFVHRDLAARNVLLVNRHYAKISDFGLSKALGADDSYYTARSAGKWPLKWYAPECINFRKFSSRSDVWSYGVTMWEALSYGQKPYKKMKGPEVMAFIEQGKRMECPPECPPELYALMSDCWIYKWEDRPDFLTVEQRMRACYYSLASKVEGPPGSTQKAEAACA
Put plainly: Inhibition of ZAP70 (unknown origin) assessed as residual activity at 1 uM relative to control. An outline of the steps: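 Commercial profiling service against a 208-kinase panel; single concentration 1 μmol/L; residual kinase activity expressed relative to control.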

Another data set deals with MCF7. Description: Cytotoxicity against human MCF7 cells assessed as reduction in cell viability incubated for 72 hrs by MTT assay. It counts as functional, cell-based. Particulars: MCF7, 72 h. An outline of the steps:
as §2

Data set [13] has as its system HCT-116. Description: Induction of apoptosis in human HCT116 cells assessed as down regulation of pro-caspase 9 level at 20 uM incubated for 24 hrs by Western blot analysis. It counts as functional, cell-based. An outline of the steps: as §1
The test system of data set [14] is HCT-116. Description: Induction of cell cycle arrest in human HCT116 cells assessed as accumulation at G2/M phase at 20 uM after 24 hrs by propidium iodide-staining based flow cytometry (reference value: 14.67%). It counts as functional.

Calls of active or inactive are those of the source. The rule behind the calls is not given here.

Dual specificity protein kinase CLK2, sequence (P49760 whole entry): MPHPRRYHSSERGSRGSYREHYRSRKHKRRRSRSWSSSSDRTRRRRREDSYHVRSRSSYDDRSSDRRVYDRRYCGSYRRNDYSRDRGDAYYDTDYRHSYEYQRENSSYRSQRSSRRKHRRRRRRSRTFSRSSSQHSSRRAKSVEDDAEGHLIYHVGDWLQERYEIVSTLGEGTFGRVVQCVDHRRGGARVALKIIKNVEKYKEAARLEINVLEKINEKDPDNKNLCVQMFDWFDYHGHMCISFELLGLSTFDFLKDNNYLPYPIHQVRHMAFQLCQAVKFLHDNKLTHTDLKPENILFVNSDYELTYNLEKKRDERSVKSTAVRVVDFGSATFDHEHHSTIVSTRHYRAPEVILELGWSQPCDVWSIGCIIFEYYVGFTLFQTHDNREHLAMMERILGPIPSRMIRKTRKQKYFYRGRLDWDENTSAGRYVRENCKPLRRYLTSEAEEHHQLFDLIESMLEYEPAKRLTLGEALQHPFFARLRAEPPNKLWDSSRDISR

In data set [1], `O=C(NCCO)c1ccc2c(c1)nc(Nc1cccc(Cl)c1)c1ccncc12` registered an AUC(0-t) at 48 h of 40500 ng·h/mL. Further, the Activity in the data set with HCT-116 [2] was 22.5%; with HCT-116 [6] it was 23.4%; in data set [8], “Non-Toxic”; in data set [12], 26%; in the data set on HCT-116 [14], 22.72%. Further, the inhibition result in the data set on HCT-116 [3] and in the data set with HCT-116 [11] was “Active” each time. For the same compound, the outcome in the data set with HCT-116 [4], in the data set on HCT-116 [7], in the data set on HCT-116 [9] and in the data set with HCT-116 [13] was Active. For the same compound, the results for the IC50 (in data set [5]; with L02; in the data set with MCF7) were 0.0327 µM, 96.7 µM and 7.5 µM, respectively. The mean residence time (MRT inf) in data set [10] came to 6.26 h.
